The source made the active and inactive calls.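 The calls were made as follows: active = peak block of the KCNQ2 potassium channel above 30% at any tested dose, with a fitted dose response curve; inactive = no channel block at any dose, or no curve.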
Target: Potassium voltage-gated channel subfamily KQT member 2 (Rattus norvegicus) (UniProt O88943)
Test: KCNQ2 thallium flux blockade – cell-based, FluxOR thallium flux, CRC, selectivity assay for KCNK9 inhibitor project, SAR follow-up (AID 588761)
Conditions: KCNQ2-expressing cells; series mostly up to 30 µM
How it was run: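 Assay system: KCNQ2-expressing CHO cells; Reagent: Thallium/potassium stimulus, 5x stock with 7 mM Tl2SO4 and 25 mM K2SO4; Compound dosing: concentration-response series; Times: dye 90 min RT, compound 20 min RT; Detection: FluxOR thallium-flux fluorescence, kinetic imaging; Controls: XE-991 as KCNQ2 inhibitor control.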

Potassium voltage-gated channel subfamily KQT member 2 (Rattus norvegicus), sequence (O88943 whole entry, looked up): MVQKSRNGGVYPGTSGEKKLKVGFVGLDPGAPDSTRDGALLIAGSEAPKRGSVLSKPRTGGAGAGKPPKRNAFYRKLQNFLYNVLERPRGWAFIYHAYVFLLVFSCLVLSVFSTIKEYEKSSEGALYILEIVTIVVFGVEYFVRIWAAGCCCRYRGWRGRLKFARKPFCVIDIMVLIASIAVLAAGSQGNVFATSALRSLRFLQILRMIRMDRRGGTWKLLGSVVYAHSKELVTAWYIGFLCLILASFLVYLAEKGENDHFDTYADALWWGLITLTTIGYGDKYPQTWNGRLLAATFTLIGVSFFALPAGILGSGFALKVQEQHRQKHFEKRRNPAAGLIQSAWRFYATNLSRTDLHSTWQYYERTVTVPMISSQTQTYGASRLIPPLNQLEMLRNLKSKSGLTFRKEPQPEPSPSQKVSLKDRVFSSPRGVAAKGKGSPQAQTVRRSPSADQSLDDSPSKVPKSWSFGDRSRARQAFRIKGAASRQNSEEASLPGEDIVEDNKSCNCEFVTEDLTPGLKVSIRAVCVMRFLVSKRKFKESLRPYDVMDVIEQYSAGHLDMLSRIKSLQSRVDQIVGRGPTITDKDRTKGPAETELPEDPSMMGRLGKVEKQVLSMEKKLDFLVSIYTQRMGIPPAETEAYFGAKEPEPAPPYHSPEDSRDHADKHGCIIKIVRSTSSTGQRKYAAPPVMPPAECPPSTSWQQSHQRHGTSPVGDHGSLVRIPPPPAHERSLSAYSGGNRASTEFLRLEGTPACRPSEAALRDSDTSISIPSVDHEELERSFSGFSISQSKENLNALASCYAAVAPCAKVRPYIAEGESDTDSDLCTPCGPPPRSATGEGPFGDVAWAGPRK

| Compound | outcome |
| --- | --- |
| Cc1cccc(C(=O)Nc2ccccc2C(=O)Nc2ccccc2)c1 | inactive |
| Cc1cccc(NC(=O)c2cccc(NC(=O)c3ccccc3)c2)c1 | inactive |
| Cc1cccc(C(=O)Nc2cccc(C(=O)Nc3ccccc3)c2)c1 | inactive |
| Cc1cccc(C(=O)Nc2ccc(C(=O)Nc3ccccc3)cc2)c1 | inactive |
| Cc1cccc(NC(=O)c2ccccc2NC(=O)c2ccccc2)c1 | inactive |

Reference: PubChem BioAssay AID588761 (Johns Hopkins Ion Channel Center, 2011)
